Test results: publication PMC9359741 (Clinical Cancer Research, 2022)

What was measured:
[1] = test system: HNSCC, relapsed/refractory glioblastoma; conditions: plus spartalizumab; cited from earlier work
[2] = test system: advanced/metastatic PDA or colorectal cancer; conditions: plus durvalumab; cited from earlier work
pancreatic cancer = conditions: plus nivolumab; pancreatic cancer (N = 31); MSI-Stable; cited from earlier work
[3] = test system: patients with selected advanced solid tumors; assay type: in vivo, human; conditions: Phase 1b
Procedure, shortened: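 Adults (≥18 y) with histologically or cytologically confirmed selected advanced solid tumours. Oral test compound started at 200 mg QD, with planned escalation to 400 mg QD, plus anti-PD-1 antibody 2 mg/kg IV every 3 weeks. DLT incidence defined the MTD (DLT criteria in supplement). AEs and lab abnormalities were graded by CTCAE v4.03 in all patients given ≥1 dose and summarized descriptively.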

[4] = test system: patients with PDA, PD-1/PD-L1 IR advanced solid tumors or prOVCA; assay: Phase 2, ARRY-382 300 mg QD plus pembrolizumab 200 mg IV Q3W: adverse events; assay type: in vivo, human; conditions: all patients
Procedure, shortened: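 Open-label study at 12 US centres with three cohorts: pancreatic ductal adenocarcinoma after ≥1 prior systemic line; tumours progressing on anti-PD-1/PD-L1; ovarian, peritoneal or fallopian cancer progressing ≤6 months after ≥4 platinum cycles. Oral test compound 300 mg QD plus anti-PD-1 antibody 200 mg IV every 3 weeks. AEs, SAEs and labs graded by CTCAE v4.03 in all dosed patients; descriptive summary.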

CNC(=O)c1cc(Oc2ccc3nc(N[C@@H]4CCCC[C@H]4O)sc3c2)ccn1 [BLZ945]
Patients with a PR [1]: 2 patients

FC(F)(F)c1ccc(CNc2ccc(Cc3c[nH]c4ncc(Cl)cc34)cn2)cn1 [pexidartinib]
Patients with stable disease [2]: 4 patients

cabiralizumab: a CSF-1R–targeting antibody
Patients with a PR (pancreatic cancer): 3 patients

pembrolizumab: humanized monoclonal antibody that blocks the interaction between PD-1 and its ligands PD-L1 and PD-L2 [reference compound]
Pembrolizumab-related AEs: All AEs ([3]; Total, N = 19): 12 (63.2%) n (%)
Pembrolizumab-related increased AST ([3]; all patients): 36.8%
Pembrolizumab-related increased lipase ([3]; all patients): 26.3%
AEs considered to be related to pembrolizumab [4]: 36 (63.2%) n (%)
